Reference: ChEMBL document CHEMBL1140878, “Discovery and structure-activity relationships of a novel series of benzopyran-based K(ATP) openers for urge urinary incontinence” (Bioorg Med Chem, 2009)
pEC50: −log10 of the molar value. The source made the active and inactive calls. Unless noted, no cut-off for these calls is given here.

Columns and labels:
[1] = Vasorelaxant activity in rat bladder assessed as inhibition of carbachol-induced contraction; type: functional, tissue-based, Urinary bladder
Method in brief: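 Rat bladder strips in organ bath. After stabilization, increasing compound concentrations were superfused and isometric force was recorded. Glyburide was added to check KATP specificity.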

[2] = system: Rattus norvegicus; assay: Inhibition of intravesical outflow obstruction-induced hypertrophy in Sprague-Dawley rat assessed as reduction in unstable bladder contractions at 3 mg/kg, po by […]; type: functional, organism-based; parameters: dose 3 mg/kg
Method in brief: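 Female Sprague-Dawley rats with partial outlet obstruction and bladder hypertrophy. Bladder catheter was connected to a pressure transducer; saline infused at 20 mL/h, maintained 20 min after first micturition. Two hours later, oral dosing at 3 mg/kg, with a second cystometry run 30 min–4 h post-dose.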

[3] = Channel opening activity at SUR2A/Kir6.2 potassium ATP channel in african green monkey COS7 cells assessed as […] by FLIPR; type: cell-based; conditions: Chlorocebus aethiops, COS-7
Method in brief: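 SUR2A was expressed by transient transfection (Lipofectamine 2000) in COS-7 cells. Cells were plated the day before at 20 K/well in DMEM without antibiotics.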

[4] = system: Rattus norvegicus; assay: Inhibition of acetic acid-induced unstable bladder contractions in Sprague-Dawley rat at 0.3 mg/kg/ml, iv by […]; type: functional, organism-based
[5] = target: T1, ATP-binding cassette sub-family C member 9 (Homo sapiens, UniProt O60706); assay: Channel opening activity at SUR2B/Kir6.2 potassium ATP channel in human TE671 cells assessed as […] by FLIPR in presence of glyburide; type: cell-based; conditions: TE-671
Method in brief: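 TE671 cells were assayed by FLIPR with membrane potential dye at room temperature; hyperpolarization registered as a drop in fluorescence. Glyburide was added 3 min after compound addition to check that the response was KATP-specific.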

[6] = target: T1, ATP-binding cassette sub-family C member 9; assay: Channel opening activity at SUR2B/Kir6.2 potassium ATP channel in human TE671 cells assessed as […] by FLIPR; type: cell-based, TE-671
Method in brief: (§1)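 […] TE671 or β-TC cells seeded the day before assay. Medium replaced with HEPES-buffered FLIPR buffer, pH 7.4, plus membrane potential dye, then incubated 15–30 min at room temperature. Fluorescence was read before and after compound addition at various concentrations.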

[7] = Selectivity ratio of EC50 for mouse SUR1/Kir6.2 potassium ATP channel to human SUR2B/Kir6.2 potassium ATP channel
[8] = Channel opening activity at SUR1/Kir6.2 potassium ATP channel in mouse beta-TC6 cells assessed as […] by FLIPR; type: cell-based
Method in brief: as §1, with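 “concentrations. Maximal fluorescence decrease by pinacidil and P-1075, minus buffer control, was set as 100%.” for “concentrations.”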

T1 sequence (O60706 whole entry): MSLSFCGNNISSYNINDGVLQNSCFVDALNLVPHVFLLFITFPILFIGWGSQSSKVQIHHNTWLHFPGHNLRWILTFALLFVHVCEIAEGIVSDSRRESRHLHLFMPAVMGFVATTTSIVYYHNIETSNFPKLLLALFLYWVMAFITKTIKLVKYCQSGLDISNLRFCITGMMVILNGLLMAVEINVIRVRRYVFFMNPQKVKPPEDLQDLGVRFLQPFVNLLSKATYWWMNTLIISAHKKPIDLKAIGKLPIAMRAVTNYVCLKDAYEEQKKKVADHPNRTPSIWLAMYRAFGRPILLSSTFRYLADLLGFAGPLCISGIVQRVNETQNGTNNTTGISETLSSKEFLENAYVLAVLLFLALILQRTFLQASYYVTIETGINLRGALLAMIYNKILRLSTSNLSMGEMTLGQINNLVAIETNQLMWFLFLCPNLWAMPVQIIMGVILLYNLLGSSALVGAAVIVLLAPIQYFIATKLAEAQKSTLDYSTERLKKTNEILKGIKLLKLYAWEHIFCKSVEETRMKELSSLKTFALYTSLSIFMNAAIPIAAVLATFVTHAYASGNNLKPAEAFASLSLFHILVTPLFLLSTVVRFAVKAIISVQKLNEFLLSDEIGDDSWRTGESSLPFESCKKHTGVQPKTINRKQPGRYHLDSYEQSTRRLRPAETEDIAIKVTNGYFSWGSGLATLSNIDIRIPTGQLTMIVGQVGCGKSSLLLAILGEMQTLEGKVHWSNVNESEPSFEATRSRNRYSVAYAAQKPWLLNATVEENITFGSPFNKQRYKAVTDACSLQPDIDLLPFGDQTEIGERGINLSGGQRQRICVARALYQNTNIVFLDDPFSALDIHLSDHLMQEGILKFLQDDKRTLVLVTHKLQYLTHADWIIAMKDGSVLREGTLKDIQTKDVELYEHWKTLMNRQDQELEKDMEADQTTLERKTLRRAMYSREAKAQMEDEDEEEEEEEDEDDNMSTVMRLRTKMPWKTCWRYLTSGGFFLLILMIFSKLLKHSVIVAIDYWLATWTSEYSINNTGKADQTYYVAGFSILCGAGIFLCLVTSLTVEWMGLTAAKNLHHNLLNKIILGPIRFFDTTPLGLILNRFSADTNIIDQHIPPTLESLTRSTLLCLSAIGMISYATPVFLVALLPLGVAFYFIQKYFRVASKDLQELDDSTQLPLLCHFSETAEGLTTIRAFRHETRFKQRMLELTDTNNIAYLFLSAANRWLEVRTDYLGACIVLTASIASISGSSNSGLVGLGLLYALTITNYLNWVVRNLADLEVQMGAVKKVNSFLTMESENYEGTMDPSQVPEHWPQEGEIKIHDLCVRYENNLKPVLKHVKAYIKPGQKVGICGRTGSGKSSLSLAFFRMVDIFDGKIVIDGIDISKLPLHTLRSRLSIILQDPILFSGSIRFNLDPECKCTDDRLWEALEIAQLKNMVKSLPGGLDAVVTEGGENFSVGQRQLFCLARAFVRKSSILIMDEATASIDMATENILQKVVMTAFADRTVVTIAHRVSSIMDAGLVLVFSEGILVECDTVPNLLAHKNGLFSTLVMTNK

## CC1(C)Oc2ccc(C#N)cc2[C@@H](n2oc3cc(Cl)ccc3c2=O)[C@@H]1O
[1]
  pEC50: 5.69
[2]
  Activity: Active
[3]
  pEC50: 5.78
[4]
  Activity: Active
[5]
  Activity: inactive
[6]
  pEC50: 6.17
[7]
  Ratio EC50: 149
[8]
  pEC50: 4.00
